Experimental data from the RNAGym collection of RNA variant scans (doi:10.1038/s41586-018-0170-7).

B1: tRNA (parent)
chain: GUUCCGUUGGCGUAAUGGUAACGCGUCUCCCUCCUAAGGAGAAGACUGCGGGUUCGAGUCCCGUACGGAACG

Variants of: B1
Experiment: yeast fitness, log relative to wild type (ln ratio); higher = fitter; tRNA-Arg(CCU), competitive growth, 37 C, 1 M NaCl
How it was run: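 BY4742 cells without the chromosomal tRNA-Arg(CCU) gene carried a combinatorial variant library on a HIS3 centromeric plasmid, from two independent transformations. After 4 generations in SC-HIS at 30 °C, pools spent ~6.5 generations (~26.5 h) in SC-HIS 1M NaCl at 37 °C, giving three outputs per input, and 125 bp paired-end Illumina reads counted the variants. Fitness is the natural log of each genotype's generations over the wild type's, with generations taken as OD-scaled log2 output/input frequency weighted by inverse variance across replicates.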

Question: Which “yeast fitness (ln)” value does the source give for G1A C27U A43C C46U A69G A70G C71U here?
Answer: Its value is -0.336.

Question: With G1A C27U A43C C46U A69G C71U as the variant, how does the “yeast fitness (ln)” value read?
Answer: Its value is -0.109.

Question: For G1A C27U C66U A69G C71U, which “yeast fitness (ln)” value is on record?
Answer: Its value is -0.285.

Question: For G1A A43C A70U, which “yeast fitness (ln)” value is on record?
Answer: Its value is -0.13.

Question: With G1A A43C A70G as the variant, how does the “yeast fitness (ln)” value read?
Answer: The value was -0.159.

Question: With G1A G6A A43C C46U A70G as the variant, how does the “yeast fitness (ln)” value read?
Answer: The value was -0.188.

Question: With G1A G6A A43C C46U A70U as the variant, how does the “yeast fitness (ln)” value read?
Answer: Its value is -0.206.

Question: Which “yeast fitness (ln)” value does the source give for G1A C46U C66U A69G here?
Answer: The value was -0.202.

Question: Which “yeast fitness (ln)” value does the source give for G1A C71U here?
Answer: Its value is -0.0163.

Question: For G1A A43C C46U A69G, which “yeast fitness (ln)” value is on record?
Answer: The value was -0.261.

Question: For G1A C46U, which “yeast fitness (ln)” value is on record?
Answer: The value was -0.0224.

Question: With G1A G6A A43C C46U C66U A69G A70G C71U as the variant, how does the “yeast fitness (ln)” value read?
Answer: Its value is -0.274.

Question: For G1A G6A A43C A70G C71U, which “yeast fitness (ln)” value is on record?
Answer: The value was -0.27.

Question: For G1A G6A A43C C46U C66U C71U, which “yeast fitness (ln)” value is on record?
Answer: Its value is -0.0152.

Question: For G1A C46U C66A A69G A70U C71U, which “yeast fitness (ln)” value is on record?
Answer: Its value is -0.331.

Question: Which “yeast fitness (ln)” value does the source give for G1A A43C C46U C66U A69G A70G C71U here?
Answer: Its value is -0.263.

Question: Which “yeast fitness (ln)” value does the source give for G1A G6A A43C C66U C71U here?
Answer: The value was -0.144.

Question: With G1A A43C A69G as the variant, how does the “yeast fitness (ln)” value read?
Answer: The value was -0.145.

Question: Which “yeast fitness (ln)” value does the source give for G1A C66U A70U C71U here?
Answer: The value was -0.212.

Question: Which “yeast fitness (ln)” value does the source give for G1A G6A C27U A43C A69G C71U here?
Answer: The value was -0.598.

Question: For G1A G6A A43C C46U C71U, which “yeast fitness (ln)” value is on record?
Answer: The value was -0.145.

Question: With G1A C27U A43C C46U C66U A70U C71U as the variant, how does the “yeast fitness (ln)” value read?
Answer: The value was -0.469.

Question: Which “yeast fitness (ln)” value does the source give for G1A C46U C66U C71U here?
Answer: The value was -0.0203.

Question: With G1A C27U A70G as the variant, how does the “yeast fitness (ln)” value read?
Answer: Its value is -0.163.

Question: With G1A C27U A70U as the variant, how does the “yeast fitness (ln)” value read?
Answer: The value was -0.112.

Question: For G1A C27U A43C A69G A70G, which “yeast fitness (ln)” value is on record?
Answer: Its value is -0.303.

Question: For G1A C27U A43C A69G A70U, which “yeast fitness (ln)” value is on record?
Answer: Its value is -0.389.

Question: Which “yeast fitness (ln)” value does the source give for G1A G6A A43C C46U C66U A70G here?
Answer: The value was -0.194.

Question: With G1A G6A A43C C46U C66U A70U as the variant, how does the “yeast fitness (ln)” value read?
Answer: Its value is -0.24.

Question: Which “yeast fitness (ln)” value does the source give for G1A A43C C46U C66A A70U C71U here?
Answer: The value was -0.189.

Question: For G1A C27U A43C C66U A69G A70G C71U, which “yeast fitness (ln)” value is on record?
Answer: Its value is -0.371.

Question: Which “yeast fitness (ln)” value does the source give for G1A C27U A69G A70G C71U here?
Answer: Its value is -0.322.

Question: For G1A A70U C71U, which “yeast fitness (ln)” value is on record?
Answer: The value was -0.0607.

Question: For G1A A43C C66A A70U, which “yeast fitness (ln)” value is on record?
Answer: Its value is -0.129.

Question: Which “yeast fitness (ln)” value does the source give for G1A A43C C66A A70G here?
Answer: Its value is -0.19.

Question: Which “yeast fitness (ln)” value does the source give for G1A C27U A69G A70U C71U here?
Answer: The value was -0.421.

Question: Which “yeast fitness (ln)” value does the source give for G1A G6A C27U A43C here?
Answer: Its value is -0.204.

Question: With G1A C27U A43C C66A C71U as the variant, how does the “yeast fitness (ln)” value read?
Answer: The value was -0.277.

Question: Which “yeast fitness (ln)” value does the source give for G1A A43C C46U C66U here?
Answer: The value was -0.151.

Question: With G1A A43C C46U as the variant, how does the “yeast fitness (ln)” value read?
Answer: Its value is -0.059.

Question: With G1A C27U C46U C66A A70G as the variant, how does the “yeast fitness (ln)” value read?
Answer: Its value is -0.213.

Question: For G1A C27U C46U C66A A70U, which “yeast fitness (ln)” value is on record?
Answer: The value was -0.182.

Question: Which “yeast fitness (ln)” value does the source give for G1A A43C C66U A69G A70G C71U here?
Answer: The value was -0.293.

Question: For G1A C46U C66U A69G C71U, which “yeast fitness (ln)” value is on record?
Answer: Its value is -0.763.

Question: For G1A C46U C66A A69G A70G C71U, which “yeast fitness (ln)” value is on record?
Answer: Its value is -0.178.

Question: For G1A C27U A43C C46U A69G A70G, which “yeast fitness (ln)” value is on record?
Answer: Its value is -0.183.

Question: Which “yeast fitness (ln)” value does the source give for G1A C27U A43C C46U A69G A70U here?
Answer: Its value is -0.324.

Question: Which “yeast fitness (ln)” value does the source give for G1A A43C C46U C66A A69G A70G C71U here?
Answer: Its value is -0.191.

Question: For G1A C46U C66U A69G A70U, which “yeast fitness (ln)” value is on record?
Answer: The value was -0.162.

Question: With G1A C46U C66U A69G A70G as the variant, how does the “yeast fitness (ln)” value read?
Answer: Its value is -0.134.

Question: For G1A A43C C46U C66U A70G C71U, which “yeast fitness (ln)” value is on record?
Answer: The value was -0.192.

Question: With G1A G6A C27U A43C C46U A69G A70G C71U as the variant, how does the “yeast fitness (ln)” value read?
Answer: Its value is -0.374.

Question: With G1A G6A A69G A70U C71U as the variant, how does the “yeast fitness (ln)” value read?
Answer: Its value is -0.247.

Question: With G1A C27U A69G A70U as the variant, how does the “yeast fitness (ln)” value read?
Answer: The value was -0.216.

Question: Which “yeast fitness (ln)” value does the source give for G1A C27U A69G A70G here?
Answer: Its value is -0.215.

Question: Which “yeast fitness (ln)” value does the source give for G1A C27U C66U here?
Answer: The value was -0.206.

Question: For G1A C27U C66A, which “yeast fitness (ln)” value is on record?
Answer: The value was -0.123.

Question: With G1A C27U C46U A70G C71U as the variant, how does the “yeast fitness (ln)” value read?
Answer: The value was -0.0653.

Question: Which “yeast fitness (ln)” value does the source give for G1A C46U C66A A69G A70G here?
Answer: The value was -0.183.

Question: Which “yeast fitness (ln)” value does the source give for G1A C46U C66A A69G A70U here?
Answer: Its value is -0.0801.

Question: For G1A G6A A43C C66U A69G A70G, which “yeast fitness (ln)” value is on record?
Answer: The value was -0.253.

Question: Which “yeast fitness (ln)” value does the source give for G1A C27U C46U C66A C71U here?
Answer: Its value is -0.148.

Question: For G1A C27U A43C C66U A69G A70G, which “yeast fitness (ln)” value is on record?
Answer: Its value is -0.295.

Question: For G1A C27U A43C C66U A69G A70U, which “yeast fitness (ln)” value is on record?
Answer: The value was -0.325.

Question: Which “yeast fitness (ln)” value does the source give for G1A G6A C27U A43C A70U here?
Answer: The value was -0.3.

Question: With G1A G6A C27U A43C A70G as the variant, how does the “yeast fitness (ln)” value read?
Answer: Its value is -0.21.

Question: With G1A A43C C46U C66A A70G C71U as the variant, how does the “yeast fitness (ln)” value read?
Answer: Its value is -0.191.

Question: Which “yeast fitness (ln)” value does the source give for G1A C66A here?
Answer: The value was 0.0139.

Question: Which “yeast fitness (ln)” value does the source give for G1A C66U here?
Answer: The value was -0.0546.

Question: With G1A A43C C66A A70G C71U as the variant, how does the “yeast fitness (ln)” value read?
Answer: Its value is -0.164.

Question: With G1A C27U A43C C46U C66U A70G C71U as the variant, how does the “yeast fitness (ln)” value read?
Answer: The value was -0.299.

Question: With G1A C27U A43C A70U as the variant, how does the “yeast fitness (ln)” value read?
Answer: Its value is -0.329.

Question: For G1A C27U A43C A70G, which “yeast fitness (ln)” value is on record?
Answer: The value was -0.173.

Question: Which “yeast fitness (ln)” value does the source give for G1A C27U C46U C71U here?
Answer: The value was -0.0338.

Question: With G1A A43C C66A A69G A70U C71U as the variant, how does the “yeast fitness (ln)” value read?
Answer: Its value is -0.257.

Question: Which “yeast fitness (ln)” value does the source give for G1A A43C C46U C66U C71U here?
Answer: The value was -0.247.

Question: With G1A C27U A43C C46U C66U A70G as the variant, how does the “yeast fitness (ln)” value read?
Answer: Its value is -0.226.

Question: For G1A C27U A43C C46U C66U A70U, which “yeast fitness (ln)” value is on record?
Answer: The value was -0.173.

Question: With G1A C27U C71U as the variant, how does the “yeast fitness (ln)” value read?
Answer: The value was -0.0389.

Question: For G1A C27U C46U A70U, which “yeast fitness (ln)” value is on record?
Answer: The value was -0.088.

Question: For G1A C27U C46U A70G, which “yeast fitness (ln)” value is on record?
Answer: Its value is -0.175.

Question: For G1A C46U C66U A70G C71U, which “yeast fitness (ln)” value is on record?
Answer: The value was -0.493.

Question: For G1A C27U A43C C66A A69G A70G C71U, which “yeast fitness (ln)” value is on record?
Answer: Its value is -0.427.

Question: With G1A C66U A69G A70G as the variant, how does the “yeast fitness (ln)” value read?
Answer: Its value is -0.176.
